Published values collected from several papers.
Effect on: cell growth or viability

SMILES	cell line	method	time	CC50 [µM]
O=C(NCc1ccc(Cl)cc1)C1CC1c1ccccc1 (stereo not drawn)	BHK-21	MTT	–	> 100
C[C@H]1[C@H](OC(=O)CCC(=O)O)O[C@@H]2O[C@@]3(C)CC[C@H]4[C@H](C)CC[C@@H]1[C@@]24OO3	Vero	WST-1	18 h	29.2
O=C(Nc1ncc([N+](=O)[O-])s1)c1ccco1	BHK-21	MTT	–	> 10
Nc1ccc(-c2ccc(Nc3cc(S(=O)(=O)O)c(N)c4c3C(=O)c3ccccc3C4=O)cc2)c(S(=O)(=O)O)c1	BHK-21	MTT	42 h	177
Clc1ccc(CCC(Cn2ccnc2)Sc2c(Cl)cccc2Cl)cc1 (stereo not drawn)	Vero	WST-1	18 h	34.9
Cc1cc(C)cc([C@@H]2C[C@H]2C(=O)NC(C(=O)NC2CC2)c2ccc(C)c(C)c2)c1 (stereo partly drawn)	BHK-21	MTT	24 h	~10
Cc1cc(N)c2cc(NC(=O)Nc3ccc4nc(C)cc(N)c4c3)ccc2n1	BHK-21	MTT	42 h	49
OCCCCCCC1COOC2(CCCCCCCCCCC2)OOC1	BHK-21	WST-1	72 h	3.4
COc1cc(Nc2ccnc3ccc(Br)cc23)cc(OC)c1OC	Vero	resazurin	–	28.6
CC(=O)c1cccc(NC(=O)C(=O)[C@H](CC(C)C)NC(=O)[C@H](CC(C)C)NC(=O)[C@H](CC(C)C)NC(=O)OCc2ccccc2)c1	Vero	ATP luminescence	48 h	17.7
O=C(Nc1ncc([N+](=O)[O-])s1)c1cc(Cl)ccc1Cl	BHK-21	MTT	–	> 100
C=CC(=O)Nc1cccc(-c2snc3cc(-c4ccc(N)c(OC)c4)cnc23)c1	Vero	resazurin	–	21
